The values below come from ChEMBL document CHEMBL1914320, “C4-alkylthiols with activity against Moraxella catarrhalis and Mycobacterium tuberculosis” (Bioorg Med Chem, 2011).

What is called MBC is the smallest concentration meeting the test's criterion for killing.

≈ marks a conversion by molar mass, not a printed value. Calls of active or inactive are those of the source.

Series [1] deals with Enterococcus faecalis. The series is described as follows: Antibacterial activity against non-beta-lactamase producing Enterococcus faecalis ATCC 29212 after 48 hrs by microdilution broth method. It counts as functional, organism-based. An outline of the steps:
(§1)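 Broth microdilution followed CLSI guidelines. Compound was dissolved in 95% ethanol, diluted at least 10-fold into Mueller-Hinton broth, then serially two-fold diluted from 500 to 15.6 μg/mL. Actively growing culture was added at 5 × 10^5 cells/mL. Plates ran 48 h at 37 °C, scored for visible growth at 24 and 48 h. MIC was the lowest concentration without growth. For MBC, 10 μL from each clear well was plated on MH agar. Controls were ethanol and penicillin. Triplicate.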
(In general: In broth dilution the organism is exposed to a series of concentrations in liquid medium.)

Series [2] deals with Enterococcus faecalis. The series is described as follows: Antibacterial activity against non-beta-lactamase producing Enterococcus faecalis ATCC 29212 at 10 ug/disc after overnight incubation by disc diffusion assay. It counts as functional, organism-based. An outline of the steps:
(§2)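 Isolates were held at −80 °C. Five colonies were suspended in Mueller-Hinton broth to a 0.5 McFarland density and swabbed onto MH agar. Discs carried 10 μg compound, applied in methanol and dried at room temperature. Plates were incubated overnight at 37 °C, and the zone of inhibition was measured in mm from the disc edge. Controls were methanol-only and penicillin discs. Run blinded, in triplicate.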

Series [3] is described as follows: Chemical stability of the compound assessed as compound degradation after 48 hrs by NMR analysis. As to conditions: for degraded at 48 h: read-out: Drug metabolism. It counts as physicochemical.
Series [4] concerns Escherichia coli. The series is described as follows: Antibacterial activity against non-beta-lactamase producing Escherichia coli ATCC 25922 at 10 ug/disc after overnight incubation by disc diffusion assay. It counts as functional, organism-based. An outline of the steps:
as §2
For orientation: In agar diffusion tests the substance spreads into inoculated agar from a disc or well.

The subject of series [5] is Staphylococcus aureus. In words: Antibacterial activity against non-beta-lactamase producing Staphylococcus aureus ATCC 25923 at 10 ug/disc after overnight incubation by disc diffusion assay. The class given is functional, organism-based. An outline of the steps:
as §2

Series [6] concerns Staphylococcus aureus. In words: Antibacterial activity against non-beta-lactamase producing Staphylococcus aureus ATCC 25923 after 48 hrs by microdilution broth method. It counts as functional, organism-based. An outline of the steps: as §1
Series [7] concerns Pseudomonas aeruginosa. The series is described as follows: Antibacterial activity against non-beta-lactamase producing Pseudomonas aeruginosa ATCC 27853 at 10 ug/disc after overnight incubation by disc diffusion assay. It counts as functional, organism-based. An outline of the steps: as §2
Series [8] relates to Escherichia coli. In words: Antibacterial activity against non-beta-lactamase producing Escherichia coli ATCC 25922 after 48 hrs by microdilution broth method. The class given is functional, organism-based. An outline of the steps:
as §1

Series [9] concerns Pseudomonas aeruginosa. The series is described as follows: Antibacterial activity against non-beta-lactamase producing Pseudomonas aeruginosa ATCC 27853 after 48 hrs by microdilution broth method. The class given is functional, organism-based. An outline of the steps:
as §1

The test system of series [10] is Moraxella catarrhalis. In words: Antibacterial activity against beta-lactamase producing Moraxella catarrhalis isolate 5 after 48 hrs incubation by microdilution broth method. The class given is functional. The following applies: isolate 5, 48 h. An outline of the steps: as §1
Series [11] has as its system Moraxella catarrhalis. The series is described as follows: Antibacterial activity against beta-lactamase producing Moraxella catarrhalis isolate 6 at 10 ug/disc after overnight incubation by disc diffusion assay in presence of 1 mol equiv of glutathione. The class given is functional.
Series [12] has as its system Moraxella catarrhalis. In words: Antibacterial activity against beta-lactamase producing Moraxella catarrhalis isolate 4 at 10 ug/disc after overnight incubation by disc diffusion assay. The class given is functional. An outline of the steps:
as §2

Series [13] deals with Moraxella catarrhalis. The series is described as follows: Antibacterial activity against beta-lactamase producing Moraxella catarrhalis isolate 4 at 10 ug/disc after overnight incubation by disc diffusion assay in presence of 1 mol equiv of glutathione. It counts as functional. The following applies: read-out: IZ.
The subject of series [14] is Moraxella catarrhalis. In words: Antibacterial activity against beta-lactamase producing Moraxella catarrhalis isolate 1 at 10 ug/disc after overnight incubation by disc diffusion assay in presence of 1 mol equiv of glutathione. It counts as functional. As to conditions: read-out: IZ.
In series [15] the test system is Moraxella catarrhalis. In words: Antibacterial activity against beta-lactamase producing Moraxella catarrhalis isolate 1 after 48 hrs incubation by microdilution broth method. The class given is functional. As to conditions: isolate 1, 48 h. An outline of the steps: as §1
Series [16] deals with Mycobacterium tuberculosis. In words: Antimycobacterial activity against wild type Mycobacterium tuberculosis H37Rv by Alamar blue assay. The class given is functional.
The test system of series [17] is Moraxella catarrhalis. The series is described as follows: Antibacterial activity against beta-lactamase producing Moraxella catarrhalis isolate 5 at 10 ug/disc after overnight incubation by disc diffusion assay in presence of 1 mol equiv of glutathione. It counts as functional. As to conditions: read-out: IZ.
In series [18] the test system is Moraxella catarrhalis. In words: Antibacterial activity against beta-lactamase producing Moraxella catarrhalis isolate 3 at 10 ug/disc after overnight incubation by disc diffusion assay. It counts as functional. An outline of the steps:
as §2

In series [19] the test system is Moraxella catarrhalis. In words: Antibacterial activity against beta-lactamase producing Moraxella catarrhalis isolate 5 at 10 ug/disc after overnight incubation by disc diffusion assay. It counts as functional. As to conditions: read-out: IZ. An outline of the steps: as §2
Series [20] deals with Moraxella catarrhalis. The series is described as follows: Antibacterial activity against beta-lactamase producing Moraxella catarrhalis isolate 3 at 10 ug/disc after overnight incubation by disc diffusion assay in presence of 1 mol equiv of glutathione. It counts as functional.
Series [21] concerns Moraxella catarrhalis. The series is described as follows: Antibacterial activity against beta-lactamase producing Moraxella catarrhalis isolate 1 at 10 ug/disc after overnight incubation by disc diffusion assay. The class given is functional. An outline of the steps: as §2
The test system of series [22] is Moraxella catarrhalis. The series is described as follows: Antibacterial activity against beta-lactamase producing Moraxella catarrhalis isolate 6 at 10 ug/disc after overnight incubation by disc diffusion assay. The class given is functional. An outline of the steps:
as §2

Series [23] deals with Moraxella catarrhalis. The series is described as follows: Antibacterial activity against beta-lactamase producing Moraxella catarrhalis isolate 2 after 48 hrs incubation by microdilution broth method. The following applies: isolate 2, 48 h. It counts as functional. An outline of the steps: as §1
Series [24] relates to Moraxella catarrhalis. In words: Antibacterial activity against beta-lactamase producing Moraxella catarrhalis isolate 2 at 10 ug/disc after overnight incubation by disc diffusion assay in presence of 1 mol equiv of glutathione. It counts as functional. As to conditions: read-out: IZ.
In series [25] the test system is Moraxella catarrhalis. In words: Antibacterial activity against beta-lactamase producing Moraxella catarrhalis isolate 6 after 48 hrs incubation by microdilution broth method. The following applies: isolate 6, 48 h. It counts as functional. An outline of the steps: as §1
The test system of series [26] is Moraxella catarrhalis. The series is described as follows: Antibacterial activity against beta-lactamase producing Moraxella catarrhalis isolate 2 at 10 ug/disc after overnight incubation by disc diffusion assay. As to conditions: read-out: IZ. It counts as functional. An outline of the steps:
as §2

Series [27] deals with Moraxella catarrhalis. The series is described as follows: Antibacterial activity against beta-lactamase producing Moraxella catarrhalis isolate 4 after 48 hrs incubation by microdilution broth method. The class given is functional. The following applies: isolate 4, 48 h. An outline of the steps:
as §1

The subject of series [28] is Moraxella catarrhalis. The series is described as follows: Antibacterial activity against beta-lactamase producing Moraxella catarrhalis isolate 3 after 48 hrs incubation by microdilution broth method. The class given is functional. The following applies: isolate 3, 48 h. An outline of the steps: as §1

Take `CCOC(=O)C/N=C\C(CC)(CC)SSC(C=O)(CC)CC`: the result with Enterococcus faecalis [1], in the series on Enterococcus faecalis [2], in the series with Escherichia coli [4], in the series with Staphylococcus aureus [5], in the series with Staphylococcus aureus [6] and in the series on Pseudomonas aeruginosa [7] was inactive. The result with Escherichia coli [8] and in the series on Pseudomonas aeruginosa [9] was inactive. In series [3], the degraded at 48 h was found to be 10%.
As to `CCOC(=O)C/N=C\C(CC)(CC)SSC(/C=N/CC(=O)OCC)(CC)CC`, the outcome with Enterococcus faecalis [1], in the series on Enterococcus faecalis [2], with Escherichia coli [4], with Staphylococcus aureus [5], with Staphylococcus aureus [6] and in the series with Pseudomonas aeruginosa [7] was inactive. The result in the series on Escherichia coli [8] and in the series on Pseudomonas aeruginosa [9] was inactive. For the same compound, in series [3], the degraded at 48 h came out at 10%.
`O=C1CC(Sc2ccc(S)cc2)N1` (racemic): the MBC was 125 µg/mL (≈ 592 µM) in the series on Moraxella catarrhalis [10]; 250 µg/mL (≈ 1180 µM) in the series with Moraxella catarrhalis [15]; 25 µg/mL (≈ 118 µM) in series [16]; 125 µg/mL (≈ 592 µM) against Moraxella catarrhalis [23]; 125 µg/mL (≈ 592 µM) against Moraxella catarrhalis [25]; 500 µg/mL (≈ 2370 µM) in the series on Moraxella catarrhalis [27]. The compound further came in with an MBC in the series on Moraxella catarrhalis [28] of 125 µg/mL (≈ 592 µM). The “inhibition zone (IZ)” value with Moraxella catarrhalis [11], in the series on Moraxella catarrhalis [18], in the series on Moraxella catarrhalis [20], in the series with Moraxella catarrhalis [21] and with Moraxella catarrhalis [22] was “inactive” in each case. The result with Enterococcus faecalis [1], with Enterococcus faecalis [2], in the series with Escherichia coli [4], in the series on Staphylococcus aureus [5], in the series with Staphylococcus aureus [6] and with Pseudomonas aeruginosa [7] was inactive. Also, the outcome in the series with Escherichia coli [8] and with Pseudomonas aeruginosa [9] was inactive. In addition, the zone of inhibition at 10 µg/disc in the series with Moraxella catarrhalis [12] (read-out: IZ) amounted to 7 mm; in the series with Moraxella catarrhalis [13], 7 mm; in the series on Moraxella catarrhalis [14], 7 mm; in the series on Moraxella catarrhalis [17] it was 7 mm; in the series with Moraxella catarrhalis [19] it was 8 mm; in the series with Moraxella catarrhalis [24], 7 mm. Further, the zone of inhibition at 10 µg/disc in the series with Moraxella catarrhalis [26] is 8 mm.
`CCOC(=O)C/N=C\C(S)(CC)CC`: the result in the series with Enterococcus faecalis [1], in the series on Enterococcus faecalis [2], with Escherichia coli [4], in the series with Staphylococcus aureus [5], in the series with Staphylococcus aureus [6] and in the series on Pseudomonas aeruginosa [7] was inactive. Further, the result in the series with Escherichia coli [8] and in the series with Pseudomonas aeruginosa [9] was inactive. Moreover, the “inhibition zone (IZ)” value in the series with Moraxella catarrhalis [12], in the series with Moraxella catarrhalis [18] and with Moraxella catarrhalis [21] was “inactive” throughout. Moreover, the Percent compound degraded in [3] (48 h) is given as 10%. Moreover, the zone of inhibition at 10 µg/disc was found to be 11 mm in the series with Moraxella catarrhalis [19] and 2 mm in the series with Moraxella catarrhalis [26].
As for `CCC(C=O)(CC)SSC(/C=N\CC(=O)OC)(CC)CC`, the result with Enterococcus faecalis [1], with Enterococcus faecalis [2], in the series with Escherichia coli [4], in the series on Staphylococcus aureus [5], in the series on Staphylococcus aureus [6] and in the series on Pseudomonas aeruginosa [7] was inactive. For the same compound, the outcome with Escherichia coli [8] and with Pseudomonas aeruginosa [9] was inactive. Moreover, the degraded at 48 h in [3] is 10%.
